High-throughput results as filed in PubChem.
Rows were chosen to be rich in hits. Some 1.7% of all compounds tested hit in one or more screens of this group.
Efflux pump inh – blocks antifungal efflux pumps in multiplex yeast assay; S. cerevisiae Candida pump triplex, Nile Red efflux; inhibition, % at 10 µM; 330,000 tested, 0.44% active; AID 485275;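 active = plate passing quality check with inhibition over a set limit, or well fluorescence over plate mean plus 4 SD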;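 also: Nile Red retained in pooled yeast measured as flow cytometry median fluorescence; higher means more Nile Red kept so more efflux inhibition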
Pemphigus Ab inh – blocks pemphigus antibody binding to human desmoglein-3; P32926; DSG3-coupled beads, scFv-anti-DSG3-GFP binding, flow cytometry; stronger effect = lower value; binding (percent of control), % at 10 µM; 310,000 tested, 0.48% active;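 active = binding more than 3 SD below its plate's average and above zero; inconclusive = below that plate limit but binding exactly zero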;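 also: hits lower antibody fragment binding to DSG3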
Neddylation inh – blocks human cullin neddylation; P61081+Q13564; 360,000 tested, 0.58% active; TR-FRET cullin neddylation, biochemical; inhibition, % at 25 µM; in the data active = inhibition above about 36%
Target sequence (P61081 whole entry, looked up): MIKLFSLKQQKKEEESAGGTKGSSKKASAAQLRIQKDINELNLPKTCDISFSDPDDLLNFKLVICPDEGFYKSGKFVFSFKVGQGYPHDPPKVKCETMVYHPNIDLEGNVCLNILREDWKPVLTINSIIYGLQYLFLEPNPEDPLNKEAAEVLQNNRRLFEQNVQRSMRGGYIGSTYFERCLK
Target sequence (Q13564 whole entry, looked up): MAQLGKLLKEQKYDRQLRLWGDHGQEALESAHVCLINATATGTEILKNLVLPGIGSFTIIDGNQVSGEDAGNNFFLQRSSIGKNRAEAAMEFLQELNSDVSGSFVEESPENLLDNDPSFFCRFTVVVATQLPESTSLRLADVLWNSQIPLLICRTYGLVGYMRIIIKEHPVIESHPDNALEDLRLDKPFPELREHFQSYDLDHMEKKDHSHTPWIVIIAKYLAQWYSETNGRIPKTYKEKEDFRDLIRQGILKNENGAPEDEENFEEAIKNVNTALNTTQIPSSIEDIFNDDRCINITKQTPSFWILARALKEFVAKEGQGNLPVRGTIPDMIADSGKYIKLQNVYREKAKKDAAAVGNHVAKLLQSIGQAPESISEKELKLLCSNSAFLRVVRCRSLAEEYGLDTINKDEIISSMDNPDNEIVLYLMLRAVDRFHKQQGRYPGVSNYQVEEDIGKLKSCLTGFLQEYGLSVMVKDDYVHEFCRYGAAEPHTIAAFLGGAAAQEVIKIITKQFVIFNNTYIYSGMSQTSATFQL
Arr AP2 block – inhibitors of human beta-arrestin and AP2 interaction; inhibition, % at 10 µM; 340,000 tested, 0.31% active; FITC-arrestin peptide / GST-AP2 beads, flow cytometry; AP2 beta2 appendage carries R879A mutation;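 active = inhibition above a set limit, near 3 SD of compounds lacking own fluorescence, cut at about 54% in these data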
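Material – AP2 appendage R879A on GSH beads · Buffer or medium – PBS with 0.05% Tween 20 and 0.1% BSA · Probe or stimulus – fluorescein-tagged arrestin peptide at 50 nM final · Incubation – compound with beads 12 min RT, then probe 1 h RT · Detection – high-throughput flow cytometry of beads, ex 488, em 535 nm · Evaluation – percent response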
Large screens that a line does not name were inactive.

COc1cc(/C=C2/C(=N)N3OC(C)=CC3=NC2=O)ccc1OC(=O)c1ccco1	Pemphigus Ab inh 61
CCCN1CCC2(CC1)C(C#N)=C(N)Oc1c2sc2nc(C)cc(C)c12	Pemphigus Ab inh inconclusive
N#Cc1ccc2c(=O)n(-c3ccccc3)sc2c1	Pemphigus Ab inh 68 (no result: Efflux pump inh, Arr AP2 block)
Cc1cc(C)c(NS(=O)(=O)c2ccc(NC(=O)/C=C/C(=O)O)cc2)c(C)c1	none (no result: Pemphigus Ab inh, Neddylation inh, Arr AP2 block)
COC1=C/C(=C/c2c(O)c(C#N)c3ccccn23)C=CC1=O	Neddylation inh 39
O=C(Nc1ccc(N2CCCC2)cc1)C(c1ccccc1)c1ccccc1	none
CC(C)NC(=O)c1cc2c(-c3ccc(Cl)cc3)nn(C)c2s1	Pemphigus Ab inh 73
CCN(CC)S(=O)(=O)c1cccc(-c2nnc(SCCOc3ccc(Cl)cc3)o2)c1	Pemphigus Ab inh -11
Cc1ccc(S(=O)(=O)N(CC(=O)N=Nc2c(O)[nH]c3ccccc23)c2cccc(C)c2)cc1	Pemphigus Ab inh 85
CN(C(=O)CCOc1ccccc1)c1c(N)n(Cc2ccccc2)c(=O)[nH]c1=O	Pemphigus Ab inh 63
Cc1cccc2cc(COC(=O)C3CCCCC3)c(=O)[nH]c12	Pemphigus Ab inh -4.6
Cc1ccc(C(=O)NNC(=S)NC(=O)c2ccccc2)cc1	Neddylation inh 39
CCCn1nc(NC(=O)CC(C)C)c2cc3cccc(C)c3nc21	none
COc1ccc2c(-c3cnc(N4CCOCC4)nc3)c(-c3ccc(S(C)(=O)=O)cc3)sc2c1	none
COc1ccc(C(F)(F)F)cc1N/C=C/c1nnnn1-c1ccc2ccccc2c1	none (no result: Pemphigus Ab inh)
C=CCn1c(O)c(C2=c3ccccc3=NC2=O)s/c1=N/c1nccs1	Pemphigus Ab inh 81
Cc1cc(C)n2nc(/C(C#N)=C/c3ccccn3)c(C#N)c2n1	Neddylation inh 40
COc1ccc(OC)c2sc(NC(=O)c3ccc(S(=O)(=O)N4CCOCC4)cc3)nc12	Pemphigus Ab inh -17
CN1C(=CC=C2C=C(I)C(=O)C(I)=C2)C(C)(C)c2ccccc21	Pemphigus Ab inh 59 (no result: Efflux pump inh)
CCC(Sc1nc2ccccc2[nH]1)C(=O)Nc1cc(C)on1 (centres undefined)	none
CCOC(=O)C1=C(C)NC(=O)NC1c1cc(Br)c(O)c(OC)c1 (centres undefined)	Pemphigus Ab inh 76
O=C(N1CCOCC1)N1CCN(S(=O)(=O)c2ccc(F)cc2)CC1	none
O=C(Cn1cnc2c(cnn2-c2ccccc2)c1=O)N1CCN(c2ccc(F)cc2)CC1	Pemphigus Ab inh 86.5
Nc1cc2c(cc1Cl)-c1ccc(Cl)cc1C2=O	none (no result: Efflux pump inh)
C[n+]1c(/C=C/c2ccc(O)cc2)ccc2ccccc21	none
COc1ccccc1N1CCN(C(=O)c2ccc(Cn3c(=O)[nH]c4ccsc4c3=O)cc2)CC1	none
Cc1ccc(SCCCCN2CCOCC2)cc1	Pemphigus Ab inh 50
CCOC(=O)N1CCC(=NNC(=O)COc2cccc(C)c2)CC1	none
COc1cccc(C(=O)NCCS(=O)(=O)NC(C)CCc2ccccc2)c1 (centres undefined)	none
O=c1c2ccccc2c(-c2cccc(C(F)(F)F)c2)nn1-c1ccccc1	none (no result: Pemphigus Ab inh)
COC(=O)c1ccc(NC(=O)C2CC(=O)N(c3ccc(C)cc3)C2)cc1 (centres undefined)	Pemphigus Ab inh -25
CC(=O)Nc1ccc(NC(=S)NC(=O)c2ccc(-c3ccccc3)cc2)cc1	Pemphigus Ab inh 71
CCc1ccc(C(=O)Nc2ccc(S(=O)(=O)Nc3nc(C)cc(C)n3)cc2)o1	Pemphigus Ab inh 35
O=C1c2ccc(-c3ccc(F)cc3OCc3ccccc3)cc2S(=O)(=O)c2cccc(C(=O)N3CCN(c4ncc(Br)cn4)CC3)c21	Pemphigus Ab inh 89
COc1ccc(NC2CC(=O)N(c3cccc([N+](=O)[O-])c3)C2=O)cc1 (centres undefined)	none
O=C1c2ccc(-c3ccc(F)cc3OCc3ccccc3)cc2S(=O)(=O)c2cccc(C(=O)N3CCN(c4ncc(Cl)cc4Cl)CC3)c21	none
CN1CCN(CCNC(=O)c2ccc3nc(-c4ccc(F)cc4)c(-c4ccc(F)cc4)nc3c2)CC1	Neddylation inh 51.2
O=C(CSc1cccc[n+]1[O-])Nc1cc(S(=O)(=O)N2CCOCC2)ccc1N1CCOCC1	none
CN1CCN(C(=O)C2=C[C@H](c3ccc(C(F)(F)F)cc3)C[C@H](OCc3ccc(CO)cc3)O2)CC1	none
Cc1ccc(CCNC(=O)c2ccc3nc4ccc(Cl)cc4c(=O)n3c2)cc1	none
Fc1ccc2[nH]c3c(N4CCc5ccccc5C4)ncnc3c2c1	Neddylation inh 45 (no result: Pemphigus Ab inh, Arr AP2 block)
O=C(NNC1OC(CO)C(O)C(O)C1O)c1cccnc1 (centres undefined)	none
COc1cccc(CN2CC(C(=O)NCc3ncc(C)[nH]3)CCC2=O)c1 (centres undefined)	none
O=C(/C=C1\OCc2ccccc21)c1ccccc1	none (no result: Efflux pump inh, Pemphigus Ab inh, Arr AP2 block)
Cn1nc(-c2ccc(Cl)cc2)c2cc(C(=O)N3CCN(c4ccccn4)CC3)sc21	Pemphigus Ab inh -3.6
O=C(CCS(=O)(=O)c1ccccc1)OCc1ccc([N+](=O)[O-])cc1	none
O=[N+]([O-])c1ccc(Cl)c(/C=N/NC(=S)Nc2ccccc2)c1	Pemphigus Ab inh 84
COc1ccc(OC)c(C(=O)NC(CC(N)=O)c2ccc(NCCN3CCCCC3)c([N+](=O)[O-])c2)c1 (centres undefined)	none
C=C(C)C(=O)Nc1cccc(C2=NOC3(C2)C[C@@H](C(N)=O)N(C(=O)/C(C)=C/C)C3)c1 (some centres undefined)	Pemphigus Ab inh 89
CCN(C(=O)C(C)N1C(=O)/C(=C/c2ccco2)SC1=S)C1CCS(=O)(=O)C1 (centres undefined)	none
CCN(CC)CCNC(=O)C(=O)Nc1ccc(C(=O)OC)cc1	none
O=C(CN(c1ccc(Cl)cc1)S(=O)(=O)c1ccc(Cl)c([N+](=O)[O-])c1)NCCc1ccc(F)cc1	Pemphigus Ab inh 45
COc1ccc(NC(=O)c2ccc3ccccc3c2)cc1	Pemphigus Ab inh 97
Cc1cc(=O)n2[nH]cc(-c3ccccc3)c2n1	none (not shown: Neddylation inh)
Cc1cc(OC(=O)c2ccc(C(C)(C)C)cc2)c([N+](=O)[O-])c(=O)[nH]1	none (no result: Pemphigus Ab inh)
COc1cccc(Nc2nc(C)cc(C)c2C#N)c1	none
Cc1cc(Nc2cc(Cl)nc(Sc3ccc(NC(=O)C4CC4)cc3)n2)n[nH]1	none
O=c1c2ccccc2sn1-c1ccccc1	Pemphigus Ab inh inconclusive
O=C(Nc1ccc2c(c1)OCCO2)C1CC(O)CN1C(=O)Nc1ccccc1 (centres undefined)	none
COc1ccc(CNC(=O)C(c2ccco2)N(C(=O)c2snc(C(N)=O)c2N)c2ccccc2OC)cc1 (centres undefined)	Neddylation inh 39
Cc1cc(NC(=O)CSc2nnc(-c3c[nH]c4ccccc34)n2-c2ccc(F)cc2)no1	Pemphigus Ab inh 14
CSc1ncnc2c1ncn2CCCN1CCN(Cc2c(C)cc(C)cc2C)CC1	none (no result: Efflux pump inh, Pemphigus Ab inh, Arr AP2 block)
CC(=O)OCCNc1cc(N2CCN(C)CC2)c2noc3c2c1C(=O)c1ccccc1-3	none (no result: Efflux pump inh)
CC(C)(C)c1ccc(C2C(C#N)=C(N)Oc3n[nH]c(-c4cccnc4)c32)cc1 (centres undefined)	Pemphigus Ab inh 15
O=c1c2ccccc2sn1-c1ccccc1F	none (no result: Efflux pump inh, Pemphigus Ab inh, Arr AP2 block)
O=C(N/N=C/c1ccccc1O)C1CC(=O)N(c2ccc(Cl)cc2)C1 (centres undefined)	Neddylation inh 51
O=C(Nc1nnc(S(=O)(=O)Nc2ccccc2)s1)C1CCCCC1	none
O=C(N/N=C\c1ccc(CNS(=O)(=O)c2ccccc2)o1)C(=O)Nc1ccc(F)cc1	none
